Measurements taken from ChEMBL document CHEMBL3822375, “Preclinical Characterization of 3β-(N-Acetyl l-cysteine methyl ester)-2aβ,3-dihydrogaliellalactone (GPA512), a Prodrug of a Direct STAT3 Inhibitor for the Treatment of Prostate Cancer” (J Med Chem, 2016).
Converted amounts (≈) assume the structure as drawn. The source made the active and inactive calls. The calls are words filed in the database; no cut-off is given here.

How the values were obtained:
[1] = test system: Mus musculus; experiment: AUC (0 to infinity) in mouse plasma at 1.25 mg/kg, iv by LC-MS/MS analysis; type: ADME, organism-based; set-up: dose 1.25 mg/kg, time infinity, route intravenous; conditions: in vivo
How it was run: (§1)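 Single dose to mice; oral, iv or ip as listed, in 5% DMSO/50 mM citrate buffer pH 4.0 (dosing solutions 0.5, 2 or 5 mg/mL). Oral dosing at 20 mL/kg. Terminal blood under barbiturate anaesthesia at eight time-points to 8 h, n=3 mice per time-point, EDTA plasma. Acetonitrile precipitation with internal standard, LC-MS/MS against plasma calibration lines. Non-compartmental analysis on mean data, trapezoidal AUC.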

[2] = test system: Mus musculus; experiment: AUC (0 to infinity) in mouse plasma at 10 mg/kg, po by LC-MS/MS analysis; type: ADME, organism-based; set-up: dose 10 mg/kg, route oral, time infinity; conditions: in vivo; how it was run: as §1
[3] = test system: Hepatocyte; experiment: Drug level in mouse hepatocytes treated with 3-beta-(N-Acetyl-L-cysteine methyl ester)-2a-beta,3-dihydrogaliellalactone measured after 2 hrs by UPLC-MS analysis; type: ADME, cell-based
How it was run: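 Cryopreserved mouse hepatocytes in Celsis InVitro HI medium, pH 7.4, 37 °C, with 10 µM initial compound from DMSO stock. Sampled at 0 and 120 min, quenched with an equal volume of acetonitrile, analysed by UPLC/Q-TOF-MS. Viability checked by Trypan blue.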

[4] = test system: LNCaP; experiment: Cytotoxicity against human LNCAP cells assessed as inhibition of cell viability at 3 uM after 72 hrs by WST-1 proliferation assay; type: functional, cell-based
How it was run: (§2)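 Cells in RPMI-1640 (DU145, LNCaP, LNCaP-IL6+) or HAM's F-12 (PC3) with 10% FBS. DU145 and LNCaP-IL6+ seeded at 2 000 cells/well, LNCaP and PC3 at 5 000 cells/well, adhered 24 h, then exposed to compound for 72 h. WST-1 absorbance read at 450 nm with 630 nm reference. Background subtracted; expressed as percent of untreated cells.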

[5] = Apparent half life in mouse plasma at 5 mg/kg, ip; type: ADME, organism-based
[6] = Apparent half life in mouse plasma at 10 mg/kg, po by LC-MS/MS analysis; type: ADME, organism-based; conditions: read-out: t1/2(app); how it was run: as §1
[7] = Metabolic stability in mouse hepatocytes assessed as compound disappearance measured after 2 hrs by LC-MS/MS analysis; type: ADME, cell-based, Hepatocyte; conditions: read-out: Drug degradation
How it was run: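 Cryopreserved mouse hepatocytes incubated with an initial 10 µM test item (DMSO stock) in Celsis InVitro HI medium, pH 7.4, 37 °C. Cell viability checked by Trypan blue. Sampled at 0 and 120 min and stopped with an equal volume of acetonitrile. Analysed by UPLC/Q-TOF-MS.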

[8] = Apparent permeability from apical to basolateral side in human Caco2 cells at 20 uM measured after 120 mins by UPLC-MS/MS analysis; type: ADME, cell-based; conditions: Caco-2
How it was run: (§3)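 Caco-2 monolayers in Hanks' balanced salt solution with 10 mM Hepes, pH 7.4. Apical and basolateral transport measured at 20 µM test item. Both compartments sampled at 0, 60 and 120 min and analysed by UPLC-MS/MS.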

[9] = Cmax in mouse plasma at 1.25 mg/kg, iv by LC-MS/MS analysis; type: ADME, organism-based; set-up: dose 1.25 mg/kg, route intravenous; how it was run: as §1
[10] = Stability of compound assessed as compound disappearance measured after 2 hrs by LC-MS/MS analysis; type: physicochemical
[11] = Drug metabolism in S9 intestinal fraction (unknown origin) assessed as glutathione conjugate formation; type: ADME
[12] = Efflux ratio of apparent permeability across apical to basolateral side over basolateral to apical side in human Caco2 cells at 20 uM measured after 120 mins by UPLC-MS/MS analysis; type: ADME, cell-based; conditions: caco-2, 2 h; how it was run: as §3
[13] = Tmax in mouse plasma at 5 mg/kg, ip by LC-MS/MS analysis; type: ADME, organism-based
[14] = Half life in mouse plasma at 5 uM by LC-MS/MS analysis; type: ADME, cell-free
How it was run: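 Plasma of each species incubated at 37 °C with compound at 5 µM initial, 1% DMSO, n=2. Simvastatin and eucatropine run as controls. Aliquots taken at 0, 5, 15, 30 and 60 min and quenched with acetonitrile containing internal standard, then analysed by LC-MS/MS.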

[15] = Volume of distribution in mouse plasma at 1.25 mg/kg, iv by LC-MS/MS analysis; type: ADME, organism-based
[16] = test system: LNCaP; experiment: Antiproliferative activity against human LNCAP cells expressing IL6 and pSTAT3 at 3 uM after 72 hrs by WST-1 proliferation assay; type: functional, cell-based; how it was run: as §2
[17] = Tmax in mouse plasma at 1.25 mg/kg, iv by LC-MS/MS analysis; type: ADME, organism-based
[18] = test system: Mus musculus; experiment: AUC (0 to t) in mouse plasma at 10 mg/kg, po by LC-MS/MS analysis; type: ADME, organism-based; conditions: in vivo; how it was run: as §1
[19] = test system: LNCaP; experiment: Antiproliferative activity against human LNCAP cells at 3 uM after 72 hrs by WST-1 proliferation assay; type: functional, cell-based; how it was run: as §2
[20] = Chemical stability of the compound in phosphate buffer saline assessed as half life at 10 uM at pH 7.4 by LC-MS/MS analysis; type: physicochemical; conditions: phosphate buffered saline
How it was run: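 Compound diluted from DMSO (or methanol) stock to 10 µM, 2% solvent final, n=2. Matrix was 0.1 M PBS pH 7.4, or […] HCl with 2 mg/mL NaCl adjusted to pH 1.2. Mixed on a shaker; sampled at nominal 5, 15, 30 and 60 min plus T=0. LC-MS/MS with internal standard; % remaining relative to T=0. Formation of parent also monitored.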

[21] = test system: DU-145; experiment: Antiproliferative activity against human DU145 cells expressing pSTAT3 at 3 uM after 72 hrs by WST-1 proliferation assay; type: functional, cell-based; how it was run: as §2
[22] = test system: Mus musculus; experiment: AUC (0 to infinity) in mouse plasma at 5 mg/kg, ip by LC-MS/MS analysis; type: ADME, organism-based; set-up: dose 5 mg/kg, route intraperitoneal, time infinity; conditions: in vivo; how it was run: as §1
[23] = test system: Mus musculus; experiment: AUC (0 to t) in mouse plasma at 1.25 mg/kg, iv by LC-MS/MS analysis; type: ADME, organism-based; conditions: in vivo; how it was run: as §1
[24] = Clearance in mouse plasma at 1.25 mg/kg, iv by LC-MS/MS analysis; type: ADME, organism-based; how it was run: as §1
[25] = Cmax in mouse plasma at 5 mg/kg, ip by LC-MS/MS analysis; type: ADME, organism-based; set-up: dose 5 mg/kg, route intraperitoneal; how it was run: as §1
[26] = test system: PC-3; experiment: Antiproliferative activity against human PC3 cells at 3 uM after 72 hrs by WST-1 proliferation assay; type: functional, cell-based; how it was run: as §2
[27] = test system: PC-3; experiment: Cytotoxicity against human PC3 cells assessed as inhibition of cell viability at 3 uM after 72 hrs by WST-1 proliferation assay; type: functional, cell-based; how it was run: as §2
[28] = Antiproliferative activity against human DU145 cells after 72 hrs by WST-1 proliferation assay; type: functional, cell-based; conditions: DU-145, 72 h; how it was run: as §2
[29] = Apparent half life in mouse plasma at 1.25 mg/kg, iv by LC-MS/MS analysis; type: ADME, organism-based; conditions: read-out: t1/2(app); how it was run: as §1
[30] = test system: LNCaP; experiment: Cytotoxicity against human LNCAP cells expressing IL6 and pSTAT3 assessed as inhibition of cell viability at 3 uM after 72 hrs by WST-1 proliferation assay; type: functional, cell-based; how it was run: as §2
[31] = Half life in mouse plasma by LC-MS/MS analysis; type: ADME, cell-free
[32] = Solubility of the compound in phosphate buffer saline at pH 7.4 by LC-MS analysis; type: physicochemical; conditions: phosphate buffered saline
[33] = test system: DU-145; experiment: Cytotoxicity against human DU145 cells expressing pSTAT3 assessed as inhibition of cell viability at 3 uM after 72 hrs by WST-1 proliferation assay; type: functional, cell-based; how it was run: as §2
[34] = test system: Mus musculus; experiment: AUC (0 to t) in mouse plasma at 5 mg/kg, ip by LC-MS/MS analysis; type: ADME, organism-based; conditions: in vivo; how it was run: as §1

C[C@@H]1C=C2C(=O)O[C@@H]3CC[C@H](C1)[C@]23O
AUC [1]: 171 µg/mL/min
AUC [2]: 6 µg/mL/min
Drug metabolism [3]: metabolite_detected
inhibition [4]: inactive
half-life [5]: 2.4 h
half-life [6]: 1.48 h
metabolised at 2 h [7]: 45%
Papp A→B at 2 h, 20 µM [8]: 65.9 ×10⁻⁶ cm/s
Cmax [9]: 2960 ng/mL
Stability [10]: Stable
Drug metabolism [11]: metabolite_detected
Ratio [12]: 2
Tmax [13]: 5 min
half-life at 5 µM [14]: 1.23 h
Vd [15]: 1.4 L/kg
Activity [16]: Active
Tmax [17]: 5 min
AUCt [18]: 5 µg/mL/min
Activity [19]: inactive
half-life at 10 µM [20]: > 9.8 h
Activity [21]: Active
AUC [22]: 372 µg/mL/min
AUCt [23]: 159 µg/mL/min
clearance [24]: 7.3 mL/min/kg
Cmax [25]: 5520 ng/mL
Activity [26]: inactive
inhibition [27]: inactive
IC50 [28]: 3.02 µM
half-life [29]: 2.17 h
inhibition [30]: Active
half-life [31]: 1.23 h
solubility [32]: 143 µM (≈ 27.8 µg/mL)
inhibition [33]: Active
AUCt [34]: 351 µg/mL/min
